# Screens as filed in PubChem BioAssay.
# A selection: hits, their analogues and other compounds. The true share with any hit is near 1.6%.
# HKDC1 inhibitor = blocks human hexokinase HKDC1 activity | Q2TB90 | AID 493160 | recombinant HKDC1, G6PDH/diaphorase resazurin coupled fluorescence | inhibition, % at 20 µM | actives 0.16% (n = 340,000);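 active means inhibition above about 35% when tested at 20 µM, limit read from the data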;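 further: plate controls were DMSO wells with enzyme for no effect and DMSO wells lacking enzyme for full effect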
# Target sequence (Q2TB90 whole entry, looked up): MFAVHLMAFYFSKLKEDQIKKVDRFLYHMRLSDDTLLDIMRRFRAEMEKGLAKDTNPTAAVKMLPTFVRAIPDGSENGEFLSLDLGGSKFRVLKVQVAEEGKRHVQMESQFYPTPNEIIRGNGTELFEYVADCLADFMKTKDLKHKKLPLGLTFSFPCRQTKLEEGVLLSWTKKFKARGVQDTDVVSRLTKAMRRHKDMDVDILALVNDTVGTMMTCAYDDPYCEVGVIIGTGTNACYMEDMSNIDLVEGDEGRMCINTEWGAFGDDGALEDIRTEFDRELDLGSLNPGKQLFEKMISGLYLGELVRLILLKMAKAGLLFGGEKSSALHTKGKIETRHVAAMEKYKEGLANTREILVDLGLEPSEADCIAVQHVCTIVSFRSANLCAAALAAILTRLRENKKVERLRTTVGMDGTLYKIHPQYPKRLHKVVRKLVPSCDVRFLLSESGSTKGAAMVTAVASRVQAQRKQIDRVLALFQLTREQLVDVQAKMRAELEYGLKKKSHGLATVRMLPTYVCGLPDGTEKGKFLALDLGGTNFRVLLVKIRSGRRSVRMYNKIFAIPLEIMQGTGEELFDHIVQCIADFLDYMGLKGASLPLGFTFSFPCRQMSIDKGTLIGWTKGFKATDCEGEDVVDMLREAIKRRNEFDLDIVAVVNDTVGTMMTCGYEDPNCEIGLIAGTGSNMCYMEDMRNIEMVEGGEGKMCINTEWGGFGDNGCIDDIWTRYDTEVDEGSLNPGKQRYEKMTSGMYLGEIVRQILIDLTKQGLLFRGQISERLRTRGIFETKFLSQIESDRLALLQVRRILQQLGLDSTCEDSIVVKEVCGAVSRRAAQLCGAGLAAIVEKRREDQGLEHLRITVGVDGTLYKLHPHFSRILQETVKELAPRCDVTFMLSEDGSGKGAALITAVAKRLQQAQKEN
#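 Test system: recombinant HKDC1 (HK5) hexokinase enzyme, produced in-house / Doses: 20 µM test compound, 1% DMSO / Timing: 90 min, room temperature / Detection: G6PDH/diaphorase-coupled fluorescence, 1 mM NADP, 100 µM resazurin, 525/613 nm / Control set: DMSO wells with and without enzyme mix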
# PKA-R1A activ = activators of PKA-R1A complex | activation, % at 11.4 µM | actives 0.083% (n = 340,000) | PKA-R1A dissociation, Cy5-IP20 fluorescence polarization; scaled: DMSO 0%, 113 µM cGMP 100% | AID 504707;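 active means percent activation above the mean of all tested compounds plus 3 SD, cut at about 19% in these data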;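 further: higher means more PKAc released from R1A so a rise in polarization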
# T cell modulator = modulates CD8 T cell binding to vesicles. 2C CD8+ T cell-vesicle binding, flow cytometry; stronger effect = lower value. response (vesicle binding), % at 7 µM. actives 0.068% (n = 330,000);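 active means response, share of CD8 T cells binding vesicles, and their 90th percentile fluorescence all below set limits, cut at about 80% in these data, passing the limit was not always enough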;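 further: values below 100% mean blocked vesicle binding to the CD8+ T cells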
#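 Read-out – percent CD8+ FL2 mean versus row control · System – murine 2C transgenic CD8+ T lymphocytes · Times – 1.5 h cell–vesicle binding at 37 °C, then 20 min icy labelling · Control set – naked vesicles low, QL9 vesicles with vehicle high · Detection – cytometric PE anti-B7-1 and Alexa647 anti-CD8 signals after 1% paraformaldehyde fixation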
# PKA-R2B activ = PKA-R2B complex activation | P22694+P31323 | PKA-R2B holoenzyme dissociation, Cy5-IP20 fluorescence polarization; R2B truncated from residue 108, S112A mutant; 0% DMSO only, 100% 113 µM cGMP | activation, % at 11.4 µM | actives 0.079% (n = 340,000);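 active means activation above a cutoff set at the mean over all compounds plus 3 SD, cut at about 18% in these data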;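 further: higher means more holoenzyme dissociation and a rise in polarization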
# PfG6PD inh = PfG6PD (Plasmodium falciparum) enzyme inhibition. PfGluPho enzyme, NADPH resazurin-diaphorase fluorescence. inhibition, % at 20 µM. actives 0.78% (n = 350,000);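 active means inhibition reaching at least a set limit at 20 µM in the primary screen, cut at about 59% in these data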;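 further: 0% = DMSO wells with substrate and 100% = DMSO wells lacking glucose-6-phosphate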
# ATG4B inh = blocks human ATG4B protease cleavage of LC3 substrate | Q9Y4P1 | actives 0.51% (n = 340,000) | ATG4B cleavage of LC3-PLA2, NBD-HPC fluorescence, 1 h | inhibition, % at 8.33 µM | AID 504462; in the data active means inhibition above about 40%
# PfG6PD confirm = PfG6PD inhibition, single-dose confirmed | shares compounds with PfG6PD inh | inhibition, % at 20 µM | recombinant PfGluPho, NADPH-diaphorase-resazurin fluorescence | actives 34% (n = 2,400);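 active means inhibition of at least 50% at 20 µM in any single replicate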;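 further: 0% = DMSO with substrate and 100% = DMSO lacking glucose-6-phosphate substrate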
# Diaph ctr 10uM = diaphorase inhibition or oxidation at 10 uM NADPH; shares compounds with PfG6PD inh; diaphorase-coupled resazurin reduction, fluorescence, NADPH 10 uM; inhibition, % at 20 µM; actives 39% (n = 820);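 active means average inhibition reaching 50% or more with the compound at 20 µM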;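 further: resorufin red fluorescence formed as diaphorase reduces resazurin using NADPH; 0% = DMSO with enzyme and 100% = DMSO without enzyme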
# Diaphorase 30uM = diaphorase inhibition or oxidation at 30 uM NADPH; shares compounds with PfG6PD inh; Diaphorase/resazurin coupled assay, resorufin fluorescence; inhibition, % at 20 µM; actives 29% (n = 820); AID 504863;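 active means inhibition averaging 50% or more, tested at 20 µM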;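 further: 0% = DMSO with enzyme and 100% = DMSO wells lacking diaphorase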
# The depositor's hits bear a star; i = inactive; x = no result given.
SMILES,HKDC1 inhibitor,PKA-R1A activ,T cell modulator,PKA-R2B activ,PfG6PD inh,ATG4B inh,PfG6PD confirm,others
O=C(c1ccc2nc(-c3ccco3)c(-c3ccco3)nc2c1)N1CCN(c2ncccn2)CC1,21,-7,287,-5,69*,-6,2,
Nc1ccccc1SC(CC(=O)c1ccccc1)c1ccc([N+](=O)[O-])cc1 (stereo not drawn),x,13,x,0,61*,x,10,
CC(C(=O)NCC(=O)Nc1ccc(F)c(F)c1F)N1CCN(Cc2ccc(C#N)cc2)CC1 (stereo not drawn),9,2,322,3,8,-3,x,
COc1ccccc1Nc1nnc(SCc2cc(=O)n3cc(C)ccc3n2)s1,1,-4,381,-9,69*,-2,45,
CCOC(=O)Cc1csc(-n2sc3ccccc3c2=O)n1,6,6,166,-16,124*,-4,81*,Diaph ctr 10uM=-14;Diaphorase 30uM=4
C[C@H]1NC(=O)[C@]2(C)[C@@H](c3ccccc3)[C@H]3COc4ccccc4[C@H]3N2C1=O,2,-1,x,5,-20,x,x,
Cc1nnc(N/N=C\c2ccc(-c3cccc(C(=O)O)c3)o2)n1N,3,-13,295,-5,71*,-8,52*,Diaph ctr 10uM=25;Diaphorase 30uM=18
Cc1ccc(/C=N/NC(=O)c2c(-c3ccccc3)noc2C)o1,4,5,247,16,36,-2,x,
CCOc1ccc(S(=O)(=O)N2CCN(C(=O)CCOc3ccccc3C)CC2)cc1,3,-2,324,-13,0,-7,x,
Cc1ccc(NS(=O)(=O)c2cccc3nsnc23)cc1[N+](=O)[O-],5,-2,113,-4,-7,2,x,
CCCCNc1cc(NC(C)=O)cc2cc(OC)c(OC)cc12,21,-7,199,2,72*,-10,43,
Cc1ccc(S(=O)(=O)N(CC(=O)NCc2ccco2)Cc2ccccc2F)cc1,1,5,x,0,72*,17,33,
CCOc1ccccc1NC(=O)C(OC(=O)c1ccc(NC(=O)CC#N)cc1)c1ccccc1 (stereo not drawn),-1,-18,456,-22,6,-12,x,
Cc1ccc2nc(SCC(=O)N/N=C/c3ccco3)cc(C)c2c1,0,5,i,-6,69*,-2,50*,Diaph ctr 10uM=66*;Diaphorase 30uM=36
CCn1c(=O)c(C(=O)NNC(=O)c2ccccc2)c(O)c2ccccc21,-3,8,460,0,-19,1,x,
Clc1ss/c(=N\c2ccccn2)c1Cl,-7,2,143,8,64*,-9,-6,
CC12CCC(=O)N1C(C(=O)Nc1nc(-c3cc(F)ccc3F)cs1)CS2 (stereo not drawn),-1,6,i,3,5,0,x,
O=C1COc2ccc(C(=O)COC(=O)c3ccccc3F)cc2N1,-2,-3,672,2,1,4,x,
COc1ccc(CCN2C(=O)CSC2=Nc2ccc(C(C)C)cc2)cc1OC,4,x,97,x,47,-4,-8,
O=c1c2ccc(F)cc2sn1-c1ccccc1,x,-1,x,-7,128*,x,106*,Diaph ctr 10uM=-25;Diaphorase 30uM=3
CSCCOC(=O)C1=C(C)Nc2ccc(C)cc2S1,-2,1,398,-24,60*,-21,-6,
COc1cc(C2CC(=O)N3CN(Cc4ccco4)CSC3=C2C#N)ccc1OCc1ccccc1 (stereo not drawn),13,7,538,3,60*,-9,4,
Cc1cc(N=NC(=O)c2ccccc2O)c2ccccc2c1O,-2,6,230,-13,64*,-11,49*,Diaph ctr 10uM=19;Diaphorase 30uM=21
O=[N+]([O-])c1ccc(-c2nc3ccc([N+](=O)[O-])cc3[nH]2)cc1,-4,-8,260,-2,86*,-3,42,
O=S(=O)(Cc1cccc(F)c1)c1c[nH]c2ccccc12,1,6,283,10,86*,-5,41,
SMILES,HKDC1 inhibitor,PKA-R1A activ,T cell modulator,PKA-R2B activ,PfG6PD inh,ATG4B inh,PfG6PD confirm,others
Cc1cccc(NC(=S)NCCc2ccccc2)n1,-2,6,223,-5,70*,8,24,
Cc1ccc(NC(=O)NNS(=O)(=O)c2ccc(Br)cc2)cc1,-4,-9,234,-16,-4,-1,x,
Oc1ccccc1C=NCCN=Cc1ccccc1O,-11,-6,174,-6,7,9,x,
COc1cc(/C=C2/C(=O)NN(c3ccc(C)c(Cl)c3)C2=O)cc([N+](=O)[O-])c1O,29,3,194,-8,-7,20,x,
Cc1c(N)cc2c(c1N)C(C)(C)CC2(C)C,24,2,x,-5,83*,-2,46,
CCNC(=O)NC(=O)COC(=O)c1ccccc1SCC(=O)NC(=O)NCC,-1,-11,930,3,59*,7,32,
COc1ccccc1CN1CCNC(=O)C1CC(=O)N(C)C1CCOCC1 (stereo not drawn),x,2,x,11,-2,x,x,
Cc1ccc(C)c(CSC2=NCCN2S(=O)(=O)c2ccccc2)c1,4,-13,359,0,62*,-1,-3,
CSCc1c(C(=O)Nc2ccc3c(c2)OCO3)oc2ccccc12,4,-3,241,-5,68*,26,3,
Cc1ccc(/C=N/Nc2nncc(-c3ccccc3)n2)o1,3,x,304,x,-1,1,x,
COC(=O)c1ccccc1NC(=O)c1sc(N)nc1C,3,4,210,-2,-4,-8,x,
COc1ccc(C2CC(c3ccccc3C(F)(F)F)=NN2c2ccc(S(N)(=O)=O)cc2)cc1 (stereo not drawn),2,-1,x,-4,29,2,x,
O=C(CSc1cc(Cl)ccc1Cl)NC1CCCc2ccccc21 (stereo not drawn),9,5,255,4,-10,11,x,
COc1ccc(C(=O)/C=C2\Sc3ccccc3N2C)cc1,-5,x,136,x,95*,4,48*,Diaph ctr 10uM=55*;Diaphorase 30uM=31
O=C(NC1CC1)c1cc(=S)[nH]c2ccccc12,-8,8,374,-2,60*,-10,9,
